Screens (PubChem BioAssay)
DNA FID counter = fluorescent intercalator displacement, NS3 helicase counter-screen; DNA fluorescent intercalator displacement, fluorescence; inhibition, % at 7.9 µM; 290,000 compounds, 0.17% hits; in the data active = inhibition above about 37%;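 note: 0% = vehicle and 100% = reference compound; higher means more ethidium bromide displaced from hairpin DNA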
NS3 helicase inh = blocks Hepatitis C virus NS3 helicase unwinding. inhibition, % at 10.9 µM. 290,000 compounds, 0.56% hits. NS3 helicase DNA unwinding, Cy5 molecular beacon fluorescence. AID 1800;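 active = inhibition above the mean of all tested compounds plus 3 SD, set per campaign, cut at about 35% in these data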;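 note: 0% = DMSO wells and 100% = thioflavine S control wells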
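System: NS3 helicase fragment of HCV / Schedule: 1 h at 25 °C / Control set: DMSO alone as 0% and 110 µM thioflavine S as 100% / Reagent: Cy5/quencher beacon DNA duplex and ATP to start / Technique: Cy5 fluorescence / Replication: singlicate / Evaluation: % inhibition of end-to-start signal ratio versus controls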
IMP-1 inh = blocks Pseudomonas aeruginosa IMP-1 metallo-beta-lactamase; purified IMP-1, nitrocefin hydrolysis, epi-absorbance fluorescence; inhibition, % at 5.6 µM; 290,000 compounds, 0.45% hits;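 active = inhibition above the mean plus 3 SD of all compounds in the same screening run, cut at about 4.5% in these data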;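 note: 0% = IMP-1 with DMSO and 100% = DMSO wells lacking enzyme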
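Assay system: purified recombinant IMP-1 beta-lactamase. Input: IMP-1 0.2 nM before substrate addition. Buffer or medium: Zinc- and detergent-supplemented HEPES buffer, pH 7.1. Schedule: 25 °C, 15 min preincubation, 25 min reaction. Signal: Epi-absorbance fluorescence, 480 nm excitation, 530 nm emission. Evaluation: percent inhibition from optical density relative to buffer-blank wells.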
VIM-2 inhibitor = blocks Pseudomonas aeruginosa VIM-2 metallo-beta-lactamase; purified VIM-2, nitrocefin hydrolysis, epi-absorbance fluorescence; inhibition, % at 5.6 µM; 290,000 compounds, 0.89% hits; AID 1527;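 active = inhibition above the mean of all tested compounds plus 3 SD, cutoff set per screening run, cut at about 7.5% in these data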;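 note: red hydrolysis product quenches plate fluorescence so inhibitors raise well fluorescence; 0% = enzyme with DMSO and 100% = DMSO without enzyme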
SUMO HTRF inh = inhibitors of human SUMOylation (UBC9). P63279. HTRF SUMOylation assay, SAE1/SAE2 + UBC9, in vitro. inhibition, % at 35 µM. 290,000 compounds, 0.36% hits. AID 2006; in the data active = inhibition above about 50%, passing the limit was not always enough
Target sequence (P63279 whole entry, looked up): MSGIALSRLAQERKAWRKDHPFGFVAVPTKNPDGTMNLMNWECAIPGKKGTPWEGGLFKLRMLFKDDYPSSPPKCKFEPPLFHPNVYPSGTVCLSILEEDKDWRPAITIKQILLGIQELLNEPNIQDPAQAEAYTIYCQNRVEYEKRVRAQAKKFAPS
* marks the source's active call; other numbers are inactive results; x = no result given. Hits are enriched below; roughly 2.1% of the tested compounds scored in any of these assays.

SMILES | DNA FID counter | NS3 helicase inh | IMP-1 inh | VIM-2 inhibitor | SUMO HTRF inh
O=C(CNC(=O)c1ccc(Br)o1)NCc1ccc(F)cc1 | -6 | 0 | -2 | -1 | 23
CCOC(=O)N1CCN(CC(O)COCCC23CC4CC(CC(C4)C2)C3)CC1 (stereo not given) | -18 | -4 | 2 | -3 | 4
COc1cc(/C=C(\C#N)C(=O)NCc2ccccc2)ccc1OCc1ccc(C(=O)O)cc1 | -25 | 30 | -5 | -3 | 14
COC(=O)C1C(c2ccccc2)C(C(=O)N2CCN(C)CC2)C1c1ccccc1 (stereo not given) | 6 | -6 | -2 | -1 | 13
COc1cccc2c1C(=O)c1c(O)c3c(c(O)c1C2=O)C[C@@](O)(C(C)=O)C[C@@H]3O[C@H]1C[C@H](N)[C@H](O)[C@H](C)O1 | 36 | 29 | 2 | 19* | 33
O=[N+]([O-])c1cccc(S(=O)(=O)NCCCn2ccnc2)c1 | 0 | -3 | 3 | -2 | -6
NNC(=O)CCc1ccc(S(=O)(=O)N2CCOCC2)cc1 | -13 | -3 | 0 | -1 | -6
Cc1ccc[n+](CC(=O)Nc2ccc(Cl)c([N+](=O)[O-])c2)c1 | 25 | 2 | -1 | 8.9* | 8
Cc1cccc(C(=O)Nc2nnc(S(=O)(=O)N3CCC(C)CC3)s2)c1 | -26 | 7 | -1 | -5 | 12
CCCOc1ccc(/C=C2/C(=O)ON=C2C)cc1OCC | -1 | 16 | -2 | 2 | 9
O=C(NCCN1CCc2ccccc2C1)Nc1ccc([N+](=O)[O-])cc1 | 10 | 4 | -2 | -3 | 58*
C=CCOC(=O)C(=O)/C=C/c1coc2ccccc2c1=O | -22 | 6 | -1 | 8.3* | 16
COc1ccc(C(=O)CC2OC(=O)c3ccccc32)cc1OC (stereo not given) | -9 | 12 | 4.9* | 0 | -15
CCOC(=O)COc1cc(OCC(=O)OCC)c2c3c(c(=O)oc2c1)CCCC3 | -31 | -10 | -2 | 9.4* | -1
CC(c1ccccc1)C1CC(=O)N(c2cc(Cl)ccn2)C1=O (stereo not given) | -3 | -8 | 15* | 0 | 3
COc1cccc(-c2nc(N3CCN(C)CC3)c3ccccc3n2)c1O | 34 | 23 | -2 | 10* | 0
Cc1ccc2oc(=O)c3cc(C(=O)NCCN4CCN(C)CC4)sc3c2c1 | 13 | 2 | -2 | 12* | 2
CCc1nc2cc([N+](=O)[O-])c([N+](=O)[O-])cc2[nH]1 | -3 | -1 | -2 | 1 | 4
CCC(C(=O)NCCc1ccccc1OC)n1nc(C)c2c(C)n(-c3ccccc3)nc2c1=O (stereo not given) | -59 | -8 | -2 | 0 | 5
C#CCOCCOCCOCCNc1nc(N2CCOCC2)nc(N2CCN(C(=O)[C@H](CCCCN)n3cc([C@@H](N)C(C)CC)nn3)CC2)n1 (stereo not given in full) | 38* | -55 | -3 | -3 | 1
CC(Oc1ccc2c3c(c(=O)oc2c1)CCCC3)C(=O)NCc1ccccn1 (stereo not given) | -33 | 12 | 1 | 8.5* | 1
O=C(NCCCN1CCOCC1)c1cc2nc(-c3ccco3)cc(C(F)(F)F)n2n1 | -4 | -3 | -2 | 12* | 39
CCOc1ccc(C2C(C(=O)c3ccc(C)o3)=C(O)C(=O)N2c2cc(C)on2)cc1OC (stereo not given) | -37 | 18 | 0 | -4 | 5
O=[N+]([O-])c1cc(Cl)cc(/C=N/NC(=S)Nc2ccc(S(=O)(=O)N3CCOCC3)cc2)c1O | -6 | 34 | -4 | -3 | 95*
COc1ccc2c(Cl)c(C(=O)NN3CCN(C)CC3)sc2c1 | 7 | 2 | -1 | 8.5* | -11
SMILES | DNA FID counter | NS3 helicase inh | IMP-1 inh | VIM-2 inhibitor | SUMO HTRF inh
CNS(=O)(=O)c1ccc(NC(=O)Nc2cccc(F)c2)cc1 | 5 | -2 | -3 | 0 | 11
COCCNCC(=O)N1CCCCCC1 | 8 | 6 | -2 | -1 | 0
NS(=O)(=O)c1ccc(NC(=S)NNC(=O)c2ccc(Br)o2)cc1 | -7 | -2 | 5.2* | -7 | -6
C#CCOCCOCCOCCNc1nc(N2CCN(C(=O)[C@H](Cc3cc4ccccc4[nH]3)n3cc([C@@H](N)C(C)CC)nn3)CC2)nc(N2CCN(C(=O)[C@H](CCCCN)n3cc([C@@H](N)CC(C)C)nn3)CC2)n1 (stereo not given in full) | 44* | -60 | -1 | -2 | 14
Cc1nc2ccccc2c2oc(C(=O)NC3CC3)cc12 | -7 | 10 | 0 | 8.4* | -1
CN(C)c1ccc(/C=C/C(=O)c2ccccc2O)cc1 | -1 | -1 | 6.0* | 0 | 0
CC(C)(c1ccccc1)c1ccc(OCCN2CCOCC2)cc1 | 7 | -22 | 4.9* | 1 | 2
CCc1ccc(OCC(O)CN2CCC(CN3C(=O)c4cccc5cccc(c45)C3=O)CC2)cc1 (stereo not given) | 9 | -65 | -4 | -2 | -3
O=C(Cc1ccccc1)Nc1cccc(C(=O)O)c1O | 0 | 6 | 1 | 0 | 17
CCc1ccc(/C=C2/Sc3ccccc3N(CC(=O)NCCCN3CCOCC3)C2=O)cc1 | 54* | -37 | 0 | 3 | -2
CCCCC(O)(CCN1CCOCC1)c1ccc(Cl)cc1 (stereo not given) | 49* | 6 | -1 | -3 | 14
COc1cccc(C(c2nnnn2CS(=O)(=O)c2ccc(C)cc2)N2CCN(C)CC2)c1OC (stereo not given) | 41* | -26 | 1 | 2 | 5
CCC(C(=O)NCCCN1CCN(C)CC1)n1nc(C)c2sc3ccccc3c2c1=O (stereo not given) | 25 | -1 | -3 | 0 | 14
CCOC(=O)C1=C(O)/C(=C/c2cn(CC(=O)N3CCCC3)c3ccccc23)SC1=Nc1ccccc1 | -2 | -2 | -1 | -1 | -3
O=C(COc1ccc(S(=O)(=O)N2CCOCC2)cc1Cl)NCc1ccco1 | -19 | 1 | 5.4* | -3 | 0
Cc1coc2c(C)c3oc(=O)c(CCC(=O)N4C[C@H]5C[C@@H](C4)c4cccc(=O)n4C5)c(C)c3cc12 | -53 | -8 | -3 | 7.7* | 22
CC1CCN(c2ccc3nnc(CCC(=O)N4CCN(c5ccc(F)cc5)CC4)n3n2)CC1 | -63 | -7 | -2 | 0 | 6
Cc1cc(OCC(=O)N[C@@H](CSCc2ccccc2)C(=O)O)c2c(C)c(C)c(=O)oc2c1 | 11 | 5 | -3 | 2 | 22
Cc1c(CCC(=O)NCCCn2ccnc2)c(=O)oc2c(C)c3occ(C(C)(C)C)c3cc12 | 38* | 8 | 1 | 8.1* | 3
C[n+]1ccc(/C=C/c2c[nH]c3ccc(F)cc23)cc1 | 29 | -8 | 4.6* | 6 | 5
Cc1cccc(-c2nc3c(c(=O)c4ccccc4n3C)c(=O)n2-c2ccccc2)c1 | -3 | 4 | -1 | 0 | 1
Cc1n[nH]c(C)c1CCNC(=O)C1CCC(=O)N(CCc2cccc(F)c2)C1 (stereo not given) | -10 | -2 | -1 | -1 | -8
O=C(CN1C(=O)/C(=C\c2cccc(Cl)c2)Sc2ccccc21)NCCCN1CCOCC1 | 43* | -48 | 2 | 3 | 10
Cc1ccc(CNC(=O)CCSCc2ccccc2C)cc1 | -33 | -8 | -2 | -1 | 7
CCc1nnc(NS(=O)(=O)c2ccc(NC(=O)c3ccccc3)cc2)s1 | -22 | 22 | -6 | -3 | 20
COc1ccccc1C(CNc1ncnc2sc(C)c(C)c12)N(C)C (stereo not given) | 3 | -17 | -3 | 7 | 10
O=c1[nH]n2c(=O)c3c([nH]c2c1N=Nc1cccc(Cl)c1)CCC3 | -28 | 31 | -4 | -3 | -15
C=CCOc1ccc(CN(C)C(=O)CNC(=O)c2ccc(-c3ccccc3)cc2)cc1 | -21 | 6 | 2 | 1 | -16
O=C(CN1CCC(n2cnc3cc(F)ccc32)CC1)Nc1ccccc1Br | -27 | -31 | -2 | 9.8* | -8
